# Measurements from PubChem BioAssay.
# The other results are listed elsewhere or left out. Active and inactive are the calls of the source.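 How the source made its calls, unless noted: active means mean duplicate activation above the buffer control mean plus 5 SD of those controls; inactive means the rest.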
# Tests used:
# [1] = target: T1, Potassium voltage-gated channel subfamily E member 1 (Homo sapiens) + Potassium voltage-gated channel subfamily KQT member 1 (Homo sapiens) (UniProt P15382+P51787); assay: KCNQ1-E1 channel activation – thallium flux, CHO-K1 KCNQ1/E1 cells, selectivity assay for KCNQ1 potentiator project, confirmation (AID 493186); details: FluxOR thallium flux, at 10 µM; active compounds read high;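 on activation: 0% = assay buffer control and 100% = R-L3 activator control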
# T1 sequence (P51787 whole entry, looked up): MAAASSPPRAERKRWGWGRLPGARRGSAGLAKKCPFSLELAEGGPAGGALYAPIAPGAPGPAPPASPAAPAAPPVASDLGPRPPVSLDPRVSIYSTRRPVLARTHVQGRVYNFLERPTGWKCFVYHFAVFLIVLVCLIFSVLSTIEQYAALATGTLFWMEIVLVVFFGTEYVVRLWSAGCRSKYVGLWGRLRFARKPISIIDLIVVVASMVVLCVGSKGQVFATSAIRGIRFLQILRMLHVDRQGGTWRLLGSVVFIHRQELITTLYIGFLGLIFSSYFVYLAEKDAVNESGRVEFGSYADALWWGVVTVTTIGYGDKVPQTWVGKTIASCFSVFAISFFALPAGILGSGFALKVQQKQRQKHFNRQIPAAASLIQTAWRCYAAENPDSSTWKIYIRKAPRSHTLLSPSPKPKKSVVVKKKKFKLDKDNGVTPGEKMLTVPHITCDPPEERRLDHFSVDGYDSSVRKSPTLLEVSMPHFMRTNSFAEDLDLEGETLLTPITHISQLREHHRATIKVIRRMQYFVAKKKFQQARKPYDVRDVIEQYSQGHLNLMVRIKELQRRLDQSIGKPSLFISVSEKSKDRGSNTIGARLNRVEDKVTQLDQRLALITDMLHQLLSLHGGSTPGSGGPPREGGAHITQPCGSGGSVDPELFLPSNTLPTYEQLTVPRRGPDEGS
# Outline: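 system = KCNQ1/E1-expressing stable CHO-K1 cell line | doses = single compound concentration per well | times = dye 90 min, compound 20 min, room temperature | measured by = FluxOR Tl+ flux fluorescence, kinetic read | evaluation = fluorescence rise relative to baseline, as percent of R-L3 response above buffer | controls = buffer and R-L3 | replicates = duplicate wells per compound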
# [2] = nonspecific activity in CHO-K1 cells without KCNQ1 – parental CHO cells, Tl flux, counter-screen for KCNQ1 inhibitor project (AID 588366;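 active means mean of duplicate thallium-flux fluorescence ratios in parental host cells more than 5 SD below the buffer control mean, cut at about 0.38 in these data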;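 further: ratio is peak minus minimum fluorescence divided by baseline fluorescence; actives read low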); details: parental CHO-K1, FluxOR thallium flux fluorescence ratio; at 10 µM; active compounds read low; zero means no signal rise above baseline
# Outline: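 System: parental CHO-K1 cells lacking KCNQ1 channel expression. Probe or stimulus: depolarizing K2SO4 plus Tl2SO4 stimulus, each 12.5 mM in 5x stock. Times: 90 min dye load, 20 min compound, room temperature. Measured by: real-time thallium-sensitive FluxOR dye fluorescence reading. Read-out: baseline-normalized fluorescence amplitude ratio, averaged over duplicates. Repeats: duplicates.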
# [3] = target: Potassium voltage-gated channel subfamily KQT member 2 (Rattus norvegicus) (UniProt O88943); assay: block of rat KCNQ2 potassium channel – cell-based, selectivity assay for KCNQ1 inhibitor project (AID 651746;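 active means mean percent inhibition of the KCNQ2 thallium signal more than 5 SD above the buffer-only control wells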); details: KCNQ2 cells, FluxOR thallium flux fluorescence, at 10 µM; active compounds read high
# Potassium voltage-gated channel subfamily KQT member 2 (Rattus norvegicus), sequence (O88943 whole entry, looked up): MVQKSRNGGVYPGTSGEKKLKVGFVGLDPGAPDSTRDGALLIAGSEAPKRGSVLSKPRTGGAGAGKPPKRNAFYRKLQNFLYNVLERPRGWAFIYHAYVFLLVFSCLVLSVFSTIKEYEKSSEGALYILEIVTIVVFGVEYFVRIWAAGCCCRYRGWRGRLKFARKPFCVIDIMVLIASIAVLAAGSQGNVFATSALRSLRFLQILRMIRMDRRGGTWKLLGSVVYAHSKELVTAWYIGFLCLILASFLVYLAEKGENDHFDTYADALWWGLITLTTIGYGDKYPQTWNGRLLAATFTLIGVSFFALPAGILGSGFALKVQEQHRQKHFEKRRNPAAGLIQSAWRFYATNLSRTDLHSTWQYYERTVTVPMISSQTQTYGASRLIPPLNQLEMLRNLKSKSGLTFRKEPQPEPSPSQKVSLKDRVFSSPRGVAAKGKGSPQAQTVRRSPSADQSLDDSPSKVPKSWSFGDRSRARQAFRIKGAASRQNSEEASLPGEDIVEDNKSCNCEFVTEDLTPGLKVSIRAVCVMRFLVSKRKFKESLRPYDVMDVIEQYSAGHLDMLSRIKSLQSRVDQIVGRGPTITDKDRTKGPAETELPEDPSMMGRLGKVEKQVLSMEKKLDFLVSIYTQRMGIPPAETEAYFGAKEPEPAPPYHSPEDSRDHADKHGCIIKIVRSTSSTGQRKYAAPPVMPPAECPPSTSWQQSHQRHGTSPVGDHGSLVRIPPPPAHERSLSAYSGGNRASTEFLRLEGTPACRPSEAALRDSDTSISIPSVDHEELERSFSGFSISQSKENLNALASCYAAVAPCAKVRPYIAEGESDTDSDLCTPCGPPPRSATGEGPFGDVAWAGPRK
# [4] = target: T1, Potassium voltage-gated channel subfamily E member 1 (Homo sapiens) + Potassium voltage-gated channel subfamily KQT member 1 (Homo sapiens); assay: block of human IKs channel complex – CHO-K1 cells, thallium flux, FluxOR, selectivity assay for KCNQ1 inhibitor project (AID 652147;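 active means mean percent inhibition of duplicate wells above the buffer-only control mean plus 3 SD of those controls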); details: KCNQ1/KCNE1 cells, FluxOR thallium flux fluorescence, at 10 µM; active compounds read high
# Outline: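 Test system: cells expressing KCNQ1/KCNE1 channels; Probe or stimulus: Tl2SO4 plus K2SO4 stimulus, each 12.5 mM in 5x stock; Times: 20 min compound pre-incubation at room temperature; Technique: kinetic FluxOR thallium-sensitive fluorescence, 1 Hz sampling, 150 s post-stimulus.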
compound,measurement,setting,value
CCCCC(=O)NNC(=S)NC(=O)C(c1ccccc1)c1ccccc1,outcome,[1],inactive
NC(=Nc1ccccc1)Nc1ccccc1,outcome,[1],inactive
CC1CN(C(=O)c2ccc(NS(=O)(=O)c3ccc(C(C)(C)C)cc3)cc2)CC(C)O1 (configuration not stated),outcome,[1],inactive
Cc1onc(-c2ccccc2)c1C(=O)NNC(=S)NC(=O)c1ccc(Br)cc1,outcome,[1],inactive
Cc1onc(-c2ccccc2)c1C(=O)NNC(=S)NC(=O)c1ccc(Cl)cc1Cl,outcome,[1],inactive
CCN1/C(=C\c2ccc3ccccc3[n+]2CC)Sc2cc(C)ccc21,fluorescence ratio (Tl flux),[2],0.043 (active)
same,outcome,[3],inactive
same,outcome,[4],inactive
Cc1cccc(C(=O)NNC(=S)NC(=O)c2ccccc2)c1,activation,[1],46.6% (active)
CC(C)(C)C(=O)NC(=S)NNC(=O)C(c1ccccc1)c1ccccc1,outcome,[1],inactive
COc1ccc(C(=O)NNC(=S)NC(=O)c2ccccc2)cc1,activation,[1],20.5% (active)
Cc1ccccc1C(=O)NNC(=S)NC(=O)c1ccc(Cl)cc1Cl,activation,[1],19.9% (active)
Cc1onc(-c2ccccc2)c1C(=O)NNC(=S)NC(=O)c1ccc(F)cc1,outcome,[1],inactive
Cc1ccc(OCC(=O)NNC(=S)NC(=O)C(C)(C)C)c(Br)c1,outcome,[1],inactive
Cc1cccc(C(=O)NC(=S)NNC(=O)c2ccccc2Cl)c1,outcome,[1],inactive
COc1ccc(C(=O)NC(=S)NNC(=O)c2cccc(C)c2)cc1,activation,[1],31.9% (active)
CC(Oc1ccc(Cl)cc1)C(=O)NNC(=S)NC(=O)c1ccco1 (configuration not stated),activation,[1],13.8% (active)
